Active and inactive are the calls of the source. The calls are words filed in the database; no cut-off is given here.
What was measured:
Mus musculus [1] = test: Anti-diabetic activity in overnight fasted diabetic KK-Ay mouse assessed as reduction in blood glucose AUC at 50 to 100 mg/kg, po measured after 35 days by oral glucose tolerance test; assay type: functional, organism-based; settings: dose 50-100 mg/kg, time 35.0 day
Summary of the method: (§1)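 KK-Ay mice orally treated with 50 or 100 mg/kg compound or 5 mg/kg rosiglitazone, C57BL/6J as normal controls. After 35 days of treatment, oral glucose tolerance test and insulin tolerance test run. Blood glucose plotted against time, AUC calculated. Mean ± SD, 8-9 mice per group.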

[2] = Effect on high fat diet-fed C57BL/6J mouse model of obesity and diabetes assessed as food intake; settings: in vivo
Mus musculus [3] = test: Antidiabetic activity in KK-Ay mouse assessed as effect on insulin level at 50 mg/kg, […] by ELISA (reference value: 226 +/- 15.5 mU/l); assay type: functional
Mus musculus [4] = test: Anti-diabetic activity in high fat diet-fed KK-Ay mouse model of obesity and diabetes assessed as improved pathological changes in pancreas at 50 to 100 mg/kg, po by hematoxylin and eosin staining based histopathological analysis; assay type: functional, organism-based; settings: dose 50-100 mg/kg
Summary of the method: (§2)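 Mice sacrificed at study end, with KK-Ay given 50 or 100 mg/kg compound or 5 mg/kg rosiglitazone orally and C57BL/6J as normal controls. Kidney and pancreas sections H&E stained, imaged at 200×, pathological changes scored. Mean ± SD of 8-9 mice per group.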

Mus musculus [5] = test: Antidiabetic activity in KK-Ay mouse assessed as effect on glycosylated haemoglobin level at 50 mg/kg, po for 50 days by glucose oxidase method (reference value: 8.74 +/- 1.08%); assay type: functional; settings: time 50 day
Summary of the method: (§3)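 Lipogenic-diet KK-Ay mice given 50 or 100 mg/kg compound or 5 mg/kg rosiglitazone orally for 50 days, C57BL/6J as normal controls. Fasting blood glucose, glycosylated haemoglobin, AGE, insulin, HOMA-IR, cholesterol, LDL-c, TG, serum creatinine and BUN determined. Mean ± SD, 8-9 mice per group.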

Mus musculus [6] = test: Antidiabetic activity in KK-Ay mouse assessed as effect on HOMA-IR level at 50 mg/kg, […] by ELISA (reference value: 137 +/- 18.4); assay type: functional
L6 [7] = test: Induction of glycolysis in rat L6 cells assessed as reduction in cellular ATP production at 10 to 40 uM measured after 24 hrs; assay type: functional, cell-based; settings: dose 10-40 µM
Summary of the method: (§4)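 L6 myotubes treated with DMSO, compound or RGZ (20 μM) at the indicated concentrations for 24 h. Culture supernatants assayed for glucose consumption and lactate release; lysed cells assayed for ATP, normalized to protein. Mean ± SD of 3 independent experiments vs DMSO.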

[8] = Effect on high fat diet-fed po dosed C57BL/6J mouse model of obesity and diabetes assessed as water intake; assay type: organism-based; settings: in vivo
Mus musculus [9] = test: Antidiabetic activity in KK-Ay mouse assessed as effect on AGE level at 100 mg/kg, […] by ELISA (Rvb 2.85 +/- 0.92 ug/ml); assay type: functional
[10] = Acute toxicity in Kunming mouse assessed as effect on blood CRE level at 250 to 1000 mg/kg, po administered as single dose measured for 7 days; assay type: organism-based; settings: in vivo, 168 h, dose 250-1000 mg/kg, time 7 day
Summary of the method: (§5)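 Kunming mice each received one oral dose at 250, 500, 750 or 1000 mg·kg^-1 and were closely monitored for 7 days. At the end, blood was sampled and GOT, GPT, BUN and CRE were measured […] as liver and kidney function markers.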

Mus musculus [11] = test: Antidiabetic activity in KK-Ay mouse assessed as effect on glycosylated haemoglobin level at 100 mg/kg, po for 50 days by glucose oxidase method (reference value: 8.74 +/- 1.08%); assay type: functional; settings: time 50 day; summary of the method: as §3
Mus musculus [12] = test: Antidiabetic activity in KK-Ay mouse assessed as reduction in fasting blood glucose level at 50 mg/kg, po for 50 days by glucose oxidase method (reference value: 13.2 +/- 2.51 mM); assay type: functional; settings: time 50 day; summary of the method: as §3
[13] = Cytotoxicity against human HepG2 cells after 24 hrs by MTT assay; assay type: cell-based
Summary of the method: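 HepG2 cells exposed to compound; cell growth measured; CC50 derived from the concentration–growth relationship.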

Mus musculus [14] = test: Anti-diabetic activity in high fat diet-fed KK-Ay mouse model of obesity and diabetes assessed as improved pathological changes in kidney at 50 to 100 mg/kg, po by hematoxylin and eosin staining based histopathological analysis; assay type: functional, organism-based; settings: dose 50-100 mg/kg; summary of the method: as §2
Mus musculus [15] = test: Antidiabetic activity in KK-Ay mouse assessed as effect on LDL level at 100 mg/kg, po […] by ELISA (reference value: 1.11 +/- 0.24 mM); assay type: functional
[16] = Acute toxicity in Kunming mouse assessed as effect on blood GPT level at 250 to 1000 mg/kg, po administered as single dose measured for 7 days; assay type: organism-based; settings: in vivo, 168 h, dose 250-1000 mg/kg, time 7 day; summary of the method: as §5
Mus musculus [17] = test: Antidiabetic activity in KK-Ay mouse assessed as effect on cholesterol level at 100 mg/kg, po for 24 hrs by ELISA (reference value: 7.38 +/- 1.03 mM); assay type: functional
L6 [18] = test: Increase in glucose consumption in rat L6 cells after 24 hrs by glucose oxidase assay; assay type: functional, cell-based; summary of the method: as §4
Mus musculus [19] = test: Antidiabetic activity in KK-Ay mouse assessed as reduction in fasting blood glucose level at 100 mg/kg, po for 50 days by glucose oxidase method (reference value: 13.3 +/- 2.85 mM); assay type: functional; settings: time 50 day; summary of the method: as §3
Mus musculus [20] = test: Anti-diabetic activity in overnight fasted diabetic KK-Ay mouse assessed as increase in insulin responsiveness by measuring blood glucose at 50 to 100 mg/kg, po measured after 35 days by insulin tolerance test; assay type: functional, organism-based; settings: dose 50-100 mg/kg, time 35.0 day; summary of the method: as §1
[21] = Acute toxicity in Kunming mouse assessed as effect on blood BUN level at 250 to 1000 mg/kg, po administered as single dose measured for 7 days; assay type: organism-based; settings: in vivo, 168 h, dose 250-1000 mg/kg, time 7 day; summary of the method: as §5
Mus musculus [22] = test: Antidiabetic activity in KK-Ay mouse assessed as effect on Triglycerides level at 100 mg/kg, […] by ELISA (reference value: 4.01 +/- 1.83 mM); assay type: functional
[23] = Effect on high fat diet-fed KK-Ay mouse model of obesity and diabetes assessed as food intake at 50 mg/kg, po (reference value: 5.67 +/- 0.55 g/day); assay type: ADME, organism-based; settings: in vivo
Summary of the method: (§6)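 KK-Ay mice on lipogenic diet, with C57BL/6J mice as normal controls, dosed orally at 50 or 100 mg/kg (test) or 5 mg/kg (RGZ). Food intake (g/day), water intake (mL/day) and body weight recorded before and after treatment; body weight gain calculated. Mean±SD, 8-9 mice per group.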

HepG2 = test: Increase in glucose consumption in human HepG2 cells at 10 to 40 uM measured after 24 hrs; assay type: functional, cell-based; settings: dose 10-40 µM
Summary of the method: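 HepG2 cells treated 24 h at the indicated concentrations; RGZ as reference. Supernatants used for glucose consumption and lactate release; lysed cells used for ATP, normalized to protein content. Mean ± SD of 3 or 4 separate experiments; compared with DMSO.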

[24] = Effect on high fat diet-fed KK-Ay mouse model of obesity and diabetes assessed as total body weight gain at 50 mg/kg, po (reference value: 43.5 +/- 5.24 g); assay type: ADME, organism-based; settings: in vivo; summary of the method: as §6
Mus musculus [25] = test: Antidiabetic activity in KK-Ay mouse assessed as effect on HOMA-IR level at 100 mg/kg, […] by ELISA (reference value: 137 +/- 18.4); assay type: functional

CCCC[C@@H]1[C@H]2CCCN3CCC[C@@H](CN1S(=O)(=O)c1ccc(C(F)(F)F)cc1)[C@@H]23
Activity (Mus musculus [1]): Active
Activity [2]: 4.29 g/day
Activity (Mus musculus [3]): 177 mU/L
Activity (Mus musculus [4]): Active
Activity (Mus musculus [5]): 7.07%
Activity (Mus musculus [6]): 74.3
Activity (L6 [7]): Active
Activity [8]: 4.38 mL/day
Activity (Mus musculus [9]): 1.13 µg/mL
Activity [10]: Non-Toxic
Activity (Mus musculus [11]): 6.75%
Activity (Mus musculus [12]): 9.44 mM
CC50 at 24 h [13]: 642 µM
Activity (Mus musculus [14]): Active
Activity (Mus musculus [15]): 0.82 mM
Activity [16]: Non-Toxic
Activity (Mus musculus [17]): 5.55 mM
Activity (L6 [18]): Dose-Dependent Effect
Activity (Mus musculus [19]): 8.18 mM
Activity (Mus musculus [20]): Active
Activity [21]: Non-Toxic
Activity (Mus musculus [22]): 2.39 mM
Activity [23]: 5.2 g/day
Activity (HepG2): Dose-Dependent Effect
Activity [24]: 3.52 g
Activity (Mus musculus [25]): 46.5

— ChEMBL document CHEMBL4818983, “Structure-activity relationship and hypoglycemic activity of tricyclic matrines with advantage of treating diabetic nephropathy” (Eur J Med Chem, 2020)
